Tests used:
SNB-75 = test: Growth inhibition of human SNB75 cells at 10 uM relative to control; assay type: functional; settings: read-out: GI
Summary of the method: (§1)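 Single-dose screen across the 60-cell-line human tumor panel at 10 μM. Growth inhibition is reported as a percentage, taken as 100 minus the % growth relative to untreated control.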

OVCAR-4 = test: Growth inhibition of human OVCAR4 cells at 10 uM relative to control; assay type: functional; settings: read-out: GI
Summary of the method: (§2)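 Each cell line in a 60-line human tumour panel exposed to one 10 μM concentration. Growth inhibition percentage computed as 100 minus the percentage activity relative to control.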

Mus musculus [1] = test: Anticonvulsant activity in mouse assessed as protection against strychnine-induced seizure at 1 mmol/kg, ip administered 30 min prior to strychnine-challenge measured after 60 mins relative to control; assay type: functional
PC-3 = test: Growth inhibition of human PC3 cells at 10 uM relative to control; assay type: functional; settings: read-out: GI; summary of the method: as §2
OVCAR-8 = test: Growth inhibition of human OVCAR8 cells at 10 uM relative to control; assay type: functional; settings: read-out: GI; summary of the method: as §2
NCI-H226 = test: Growth inhibition of human NCI-H226 cells at 10 uM relative to control; assay type: functional; settings: read-out: GI; summary of the method: as §2
NCI-H522 = test: Growth inhibition of human NCI-H522 cells at 10 uM relative to control; assay type: functional; settings: read-out: GI; summary of the method: as §2
SF-268 = test: Growth inhibition of human SF268 cells at 10 uM relative to control; assay type: functional; settings: read-out: GI; summary of the method: as §2
MOLT-4 = test: Growth inhibition of human MOLT4 cells at 10 uM relative to control; assay type: functional; settings: read-out: GI; summary of the method: as §2
MCF7 = test: Growth inhibition of human MCF7 cells at 10 uM relative to control; assay type: functional; settings: read-out: GI; summary of the method: as §2
A549 = test: Growth inhibition of human A549 cells at 10 uM relative to control; assay type: functional; settings: read-out: GI; summary of the method: as §2
Mus musculus [2] = species on record: Mus musculus; test: Protective index, ratio of TD50 for mouse to ED50 for pentylenetetrazol-induced seizure in mouse; assay type: functional
Summary of the method: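 Mice. Index is TD50/ED50. TD50 is the dose causing minimal neurological toxicity in 50% of mice in the Chimney test. ED50 is the dose protecting 50% of mice against pentylenetetrazole-induced seizures. Both are estimated from testing at several doses.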

T47D = test: Growth inhibition of human T47D cells at 10 uM relative to control; assay type: functional; settings: read-out: GI; summary of the method: as §1
HCT-15 = test: Growth inhibition of human HCT15 cells at 10 uM relative to control; assay type: functional; settings: read-out: GI; summary of the method: as §2
NCI-H23 = test: Growth inhibition of human NCI-H23 cells at 10 uM relative to control; assay type: functional; settings: read-out: GI; summary of the method: as §2
EKVX = test: Growth inhibition of human EKVX cells at 10 uM relative to control; assay type: functional; settings: read-out: GI; summary of the method: as §2
RPMI-8226 = test: Growth inhibition of human RPMI8226 cells at 10 uM relative to control; assay type: functional; settings: read-out: GI; summary of the method: as §2
Mus musculus [3] = test: Anticonvulsant activity in mouse assessed as protection against pentylenetetrazol-induced seizure at 1 mmol/kg, ip administered 30 min prior to pentylenetetrazol-challenge measured after 60 mins relative to control; assay type: functional
MDA-MB-231 = test: Growth inhibition of human MDA-MB-231 cells at 10 uM relative to control; assay type: functional; settings: read-out: GI; summary of the method: as §2
K562 = test: Growth inhibition of human K562 cells at 10 uM relative to control; assay type: functional; settings: read-out: GI; summary of the method: as §2
[4] = Therapeutic index, ratio of LD50 for mouse to ED50 for pentylenetetrazol-induced seizure in mouse; assay type: organism-based; settings: in vivo, read-out: Ratio LD50/ED50
Summary of the method: (§3)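 In mice, LD50 is the dose causing 50% mortality. ED50 is the dose protecting 50% of mice against pentylenetetrazole-induced seizures. Therapeutic index = LD50/ED50.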

U-251 = test: Growth inhibition of human U251 cells at 10 uM relative to control; assay type: functional; settings: read-out: GI; summary of the method: as §1
SNB-19 = test: Growth inhibition of human SNB19 cells at 10 uM relative to control; assay type: functional; settings: read-out: GI; summary of the method: as §1
SR = test: Growth inhibition of human SR cells at 10 uM relative to control; assay type: functional; settings: read-out: GI; summary of the method: as §1
CCRF-CEM = test: Growth inhibition of human CCRF-CEM cells at 10 uM relative to control; assay type: functional; settings: read-out: GI; summary of the method: as §2
[5] = Growth inhibition of human 786-O cells at 10 uM relative to control; assay type: functional; settings: 786-0, read-out: GI; summary of the method: as §2
Mus musculus [6] = test: Anticonvulsant activity in mouse assessed as protection against picrotoxin-induced seizure at 1 mmol/kg, ip administered 30 min prior to picrotoxin-challenge measured after 60 mins relative to control; assay type: functional
[7] = Growth inhibition of human Hs 578T cells at 10 uM relative to control; assay type: functional; settings: read-out: GI; summary of the method: as §2
MDA-MB-468 = test: Growth inhibition of human MDA-MB-468 cells at 10 uM relative to control; assay type: functional; settings: read-out: GI; summary of the method: as §2
UO-31 = test: Growth inhibition of human UO31 cells at 10 uM relative to control; assay type: functional; settings: read-out: GI; summary of the method: as §1
SK-MEL-28 = test: Growth inhibition of human SK-MEL-28 cells at 10 uM relative to control; assay type: functional; settings: read-out: GI; summary of the method: as §2
CAKI-1 = test: Growth inhibition of human CAKI-1 cells at 10 uM relative to control; assay type: functional; settings: read-out: GI; summary of the method: as §2
Mus musculus [8] = test: Anticonvulsant activity in mouse assessed as protection against maximal electroshock-induced seizure at 1 mmol/kg, ip administered 30 min prior to maximal electroshock-challenge measured after 60 mins relative to control; assay type: functional
KM12 = test: Growth inhibition of human KM12 cells at 10 uM relative to control; assay type: functional; settings: read-out: GI; summary of the method: as §2
[9] = Toxicity in ip dose mouse assessed as mortality; assay type: organism-based; settings: in vivo; summary of the method: as §3
Mus musculus [10] = test: Anticonvulsant activity in ip dosed mouse assessed as protection against pentylenetetrazol-induced seizure administered 30 min prior to pentylenetetrazol-challenge measured after 60 mins; assay type: functional
Summary of the method: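 Mice received several doses for quantification. ED50 taken as the dose protecting 50% of mice against pentylenetetrazol-induced seizures.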

SN12C = test: Growth inhibition of human SN12C cells at 10 uM relative to control; assay type: functional; settings: read-out: GI; summary of the method: as §1
MDA-MB-435 = test: Growth inhibition of human MDA-MB-435 cells at 10 uM relative to control; assay type: functional; settings: read-out: GI; summary of the method: as §2
HCT-116 = test: Growth inhibition of human HCT116 cells at 10 uM relative to control; assay type: functional; settings: read-out: GI; summary of the method: as §2
[11] = Neurotoxicity in ip dosed mouse assessed as impaired motor coordination administered 30 mins prior to test by chimney test; assay type: toxicity, organism-based; settings: in vivo
Summary of the method: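 Mice, Chimney test. TD50 is the dose that produces minimal neurological toxicity (impaired motor coordination) in 50% of animals, estimated from testing at several doses.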

HL-60(TB) = test: Growth inhibition of human HL-60(TB) cells at 10 uM relative to control; assay type: functional; settings: read-out: GI
Summary of the method: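 Single-dose screen at 10 μM across the 60-cell-line tumour panel. Percent growth inhibition = 100 minus percent growth activity relative to untreated control.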

OVCAR-3 = test: Growth inhibition of human OVCAR3 cells at 10 uM relative to control; assay type: functional; settings: read-out: GI; summary of the method: as §2
UACC-62 = test: Growth inhibition of human UACC62 cells at 10 uM relative to control; assay type: functional; settings: read-out: GI; summary of the method: as §1
SF-539 = test: Growth inhibition of human SF539 cells at 10 uM relative to control; assay type: functional; settings: read-out: GI; summary of the method: as §2
SK-OV-3 = test: Growth inhibition of human SKOV3 cells at 10 uM relative to control; assay type: functional; settings: read-out: GI; summary of the method: as §2
SK-MEL-5 = test: Growth inhibition of human SK-MEL-5 cells at 10 uM relative to control; assay type: functional; settings: read-out: GI; summary of the method: as §2
ACHN = test: Growth inhibition of human ACHN cells at 10 uM relative to control; assay type: functional; settings: read-out: GI; summary of the method: as §2
RXF 393 = test: Growth inhibition of human RXF393 cells at 10 uM relative to control; assay type: functional; settings: read-out: GI; summary of the method: as §2

Cc1ccccc1-n1c(C)nc2cc(N3C(=O)CSC3c3ccccc3)ccc2c1=O (centres undefined)
inhibition of growth at 10 µM (SNB-75): 19.5%
inhibition of growth at 10 µM (OVCAR-4): 3%
Activity (Mus musculus [1]): 0%
inhibition of growth at 10 µM (PC-3): 26.9%
inhibition of growth at 10 µM (OVCAR-8): 5%
inhibition of growth at 10 µM (NCI-H226): 14.3%
inhibition of growth at 10 µM (NCI-H522): 18%
inhibition of growth at 10 µM (SF-268): 14.2%
inhibition of growth at 10 µM (MOLT-4): 46.3%
inhibition of growth at 10 µM (MCF7): 21.8%
inhibition of growth at 10 µM (A549): 8.1%
Ratio TD50/ED50 (Mus musculus [2]): 1.06
inhibition of growth at 10 µM (T47D): 25.8%
inhibition of growth at 10 µM (HCT-15): 13.3%
inhibition of growth at 10 µM (NCI-H23): 4.4%
inhibition of growth at 10 µM (EKVX): 12.8%
inhibition of growth at 10 µM (RPMI-8226): 21.4%
Activity (Mus musculus [3]): 100%
inhibition of growth at 10 µM (MDA-MB-231): 17.3%
inhibition of growth at 10 µM (K562): 37.6%
selectivity ratio [4]: 2.13
inhibition of growth at 10 µM (U-251): 13%
inhibition of growth at 10 µM (SNB-19): 9.7%
inhibition of growth at 10 µM (SR): 35.3%
inhibition of growth at 10 µM (CCRF-CEM): 31.1%
inhibition of growth at 10 µM [5]: 3%
Activity (Mus musculus [6]): 50%
inhibition of growth at 10 µM [7]: 6%
inhibition of growth at 10 µM (MDA-MB-468): 25.8%
inhibition of growth at 10 µM (UO-31): 22%
inhibition of growth at 10 µM (SK-MEL-28): 5%
inhibition of growth at 10 µM (CAKI-1): 15.6%
Activity (Mus musculus [8]): 100%
inhibition of growth at 10 µM (KM12): 15.5%
LD50 [9]: 1500 µmol/kg
ED50 (Mus musculus [10]): 700 µmol/kg
inhibition of growth at 10 µM (SN12C): 3%
inhibition of growth at 10 µM (MDA-MB-435): 9.7%
inhibition of growth at 10 µM (HCT-116): 16%
TD50 at 0.5 h [11]: 750 µmol/kg
inhibition of growth at 10 µM (HL-60(TB)): 32.7%

Cc1ccccc1-n1c(C)nc2cc(N3C(=O)CSC3c3ccc(Cl)cc3)ccc2c1=O (centres undefined)
inhibition of growth at 10 µM (OVCAR-3): 5.2%
inhibition of growth at 10 µM (SNB-75): 7.6%
inhibition of growth at 10 µM (OVCAR-4): 5%
Activity (Mus musculus [1]): 0%
inhibition of growth at 10 µM (PC-3): 8%
inhibition of growth at 10 µM (MOLT-4): 39.1%
inhibition of growth at 10 µM (MCF7): 5.2%
inhibition of growth at 10 µM (UACC-62): 18%
inhibition of growth at 10 µM (SF-539): 5%
inhibition of growth at 10 µM (A549): 12%
Ratio TD50/ED50 (Mus musculus [2]): 1.5
inhibition of growth at 10 µM (T47D): 4%
inhibition of growth at 10 µM (SK-OV-3): 29.2%
inhibition of growth at 10 µM (EKVX): 4%
inhibition of growth at 10 µM (RPMI-8226): 9.2%
Activity (Mus musculus [3]): 100%
inhibition of growth at 10 µM (MDA-MB-231): 23.7%
inhibition of growth at 10 µM (SK-MEL-5): 4%
inhibition of growth at 10 µM (K562): 8.4%
selectivity ratio [4]: 2.53
inhibition of growth at 10 µM (CCRF-CEM): 11.3%
Activity (Mus musculus [6]): 75%
inhibition of growth at 10 µM (UO-31): 15%
inhibition of growth at 10 µM (ACHN): 3.5%
inhibition of growth at 10 µM (CAKI-1): 3%
Activity (Mus musculus [8]): 100%
LD50 [9]: 1040 µmol/kg
ED50 (Mus musculus [10]): 410 µmol/kg
inhibition of growth at 10 µM (SN12C): 5%
inhibition of growth at 10 µM (MDA-MB-435): 7.7%
inhibition of growth at 10 µM (RXF 393): 3%
TD50 at 0.5 h [11]: 600 µmol/kg
inhibition of growth at 10 µM (HL-60(TB)): 6%

Reference: ChEMBL document CHEMBL1955778, “Design and synthesis of novel 7-aminoquinazoline derivatives: antitumor and anticonvulsant activities” (Bioorg Med Chem Lett, 2012)
